{
  "source": "paper PMC6203112",
  "about": "(International Journal of Chronic Obstructive Pulmonary …, 2018)",
  "key": {"[1]": {"assay": "Study 1 Part 2: repeat ascending dose", "type": "in vivo, human", "conditions": "SDDPI; for CL/F / Racc / AUC(0-t): geometric mean (% CV); for AUC(0-t) / Tmax: human, plasma, inhaled; for AUC(0-t): AUC0–24 h; for Tmax: median (range)", "in_short": "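Blood was collected in lithium heparin, chilled on ice, and centrifuged at 2,000 ×g for 15 min at ~4°C. Plasma was stabilised with 1 M citric acid (100 µL per 1 mL plasma) and stored at ≤−65°C. After solid-phase extraction, samples were assayed by validated LC-MS/MS with heated electrospray and a deuterated internal standard (LLOQ 10 pg/mL). PK parameters were derived non-compartmentally.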"}, "[2]": {"conditions": "cited from earlier work"}, "[3]": {"assay": "Study 1 Part 1: adverse events after single doses via SDDPI", "type": "in vivo, human", "in_short": "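Study 1 Part 1 used a crossover design in healthy men aged 18–55. Single inhaled doses of test compound (20–2,000 µg) or matching placebo were given via a capsule-based single-dose dry-powder inhaler. Investigators recorded each AE and its relation to study medication. Counts are number (%) of the safety population, defined as randomized subjects receiving at least one dose.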"}, "[4]": {"tested_on": "human bronchial epithelial cells", "conditions": "alone and in combination with low-dose corticosteroids; cited from earlier work"}, "[5]": {"assay": "Study 1 Part 2: adverse events after multiple OD doses via SDDPI", "type": "in vivo, human", "conditions": "100 µg OD 7 days, N=8", "in_short": "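In Study 1 Part 2, healthy men were randomized to five parallel, dose-escalating cohorts. Each received test compound (100–1,600 µg) or matching placebo once daily for 7 days via a capsule-based single-dose dry-powder inhaler. AEs and investigator-assessed relation to study medication were recorded. Results are number (%) of subjects in the safety population (randomized, at least one dose).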"}},
  "data": [
    {"compound": "CS(=O)(=O)Nc1ccc(C(=O)O[C@@H](Cc2c(Cl)c[n+]([O-])cc2Cl)c2ccc(OC(F)F)c(OCC3CC3)c2)cc1OCC1CC1", "note": "[CHF6001]", "values": [
      {"measurement": "CL/F", "setting": "[1]; 100 µg OD, Day 7, N=7", "value": "723 (41.1) mL/min"},
      {"measurement": "Racc", "setting": "[1]; 100 µg OD, Day 7, N=7", "value": "2.89 (16.6)"},
      {"measurement": "CL/F", "setting": "[1]; 300 µg OD, Day 7, N=8", "value": "860 (44.7) mL/min"},
      {"measurement": "Racc", "setting": "[1]; 300 µg OD, Day 7, N=8", "value": "2.49 (31.8)"},
      {"measurement": "CL/F", "setting": "[1]; 600 µg OD, Day 7, N=9", "value": "956 (28.2) mL/min"},
      {"measurement": "Racc", "setting": "[1]; 600 µg OD, Day 7, N=9", "value": "2.47 (20.2)"},
      {"measurement": "CL/F", "setting": "[1]; 1,200 µg OD, Day 7, N=9", "value": "772 (26.6) mL/min"},
      {"measurement": "Racc", "setting": "[1]; 1,200 µg OD, Day 7, N=9", "value": "2.74 (28.2)"},
      {"measurement": "CL/F", "setting": "[1]; 1,600 µg OD, Day 7, N=6", "value": "910 (17.0) mL/min"},
      {"measurement": "Racc", "setting": "[1]; 1,600 µg OD, Day 7, N=6", "value": "2.75 (16.5)"},
      {"measurement": "AUC(0-t)", "setting": "[1]; 100 ug, 100 µg OD, Day 1, N=7", "value": 0.796, "unit": "ng·h/mL"},
      {"measurement": "AUC(0-t)", "setting": "[1]; 100 ug, 100 µg OD, Day 7, N=7", "value": 2.3, "unit": "ng·h/mL"},
      {"measurement": "Tmax", "setting": "[1]; 100 ug, 100 µg OD, Day 1, N=7", "value": 1.5, "unit": "h"},
      {"measurement": "Tmax", "setting": "[1]; 100 ug, 100 µg OD, Day 7, N=7", "value": 1, "unit": "h"},
      {"measurement": "AUC(0-t)", "setting": "[1]; 300 ug, 300 µg OD, Day 1, N=8", "value": 2.34, "unit": "ng·h/mL"},
      {"measurement": "AUC(0-t)", "setting": "[1]; 300 ug, 300 µg OD, Day 7, N=8", "value": 5.82, "unit": "ng·h/mL"},
      {"measurement": "Tmax", "setting": "[1]; 300 ug, 300 µg OD, Day 1, N=8", "value": 2, "unit": "h"},
      {"measurement": "Tmax", "setting": "[1]; 300 ug, 300 µg OD, Day 7, N=8", "value": 1, "unit": "h"},
      {"measurement": "AUC(0-t)", "setting": "[1]; 600 ug, 600 µg OD, Day 1, N=9", "value": 4.24, "unit": "ng·h/mL"},
      {"measurement": "AUC(0-t)", "setting": "[1]; 600 ug, 600 µg OD, Day 7, N=9", "value": 10.5, "unit": "ng·h/mL"},
      {"measurement": "Tmax", "setting": "[1]; 600 ug, 600 µg OD, Day 1, N=9", "value": 1.5, "unit": "h"},
      {"measurement": "Tmax", "setting": "[1]; 600 ug, 600 µg OD, Day 7, N=9", "value": 2, "unit": "h"},
      {"measurement": "systemic bioavailability", "setting": "[2]; after intratracheal administration", "value": "low systemic bioavailability"},
      {"measurement": "bioavailability", "setting": "[2]; after oral administration", "value": "very low bioavailability"},
      {"measurement": "elimination", "setting": "[2]; following intravenous administration, predominantly via the fecal route", "value": "rapidly eliminated"},
      {"measurement": "AE considered related to study medication", "setting": "[3]; single dose 20 µg, N=8", "value": "0 Number (%) of subjects"},
      {"measurement": "AE leading to death", "setting": "[3]; single dose 20 µg, N=8", "value": "0 Number (%) of subjects"},
      {"measurement": "AE leading to withdrawal", "setting": "[3]; single dose 20 µg, N=8", "value": "0 Number (%) of subjects"},
      {"measurement": "At least one AE", "setting": "[3]; single dose 20 µg, N=8", "value": "1 (12.5) Number (%) of subjects"},
      {"measurement": "At least one SAE", "setting": "[3]; single dose 20 µg, N=8", "value": "0 Number (%) of subjects"},
      {"measurement": "Severe AE", "setting": "[3]; single dose 20 µg, N=8", "value": "0 Number (%) of subjects"},
      {"measurement": "AE considered related to study medication", "setting": "[3]; single dose 100 µg, N=8", "value": "0 Number (%) of subjects"},
      {"measurement": "AE leading to death", "setting": "[3]; single dose 100 µg, N=8", "value": "0 Number (%) of subjects"},
      {"measurement": "AE leading to withdrawal", "setting": "[3]; single dose 100 µg, N=8", "value": "0 Number (%) of subjects"},
      {"measurement": "At least one AE", "setting": "[3]; single dose 100 µg, N=8", "value": "0 Number (%) of subjects"},
      {"measurement": "At least one SAE", "setting": "[3]; single dose 100 µg, N=8", "value": "0 Number (%) of subjects"},
      {"measurement": "Severe AE", "setting": "[3]; single dose 100 µg, N=8", "value": "0 Number (%) of subjects"},
      {"measurement": "AE considered related to study medication", "setting": "[3]; single dose 200 µg, N=8", "value": "0 Number (%) of subjects"},
      {"measurement": "AE leading to death", "setting": "[3]; single dose 200 µg, N=8", "value": "0 Number (%) of subjects"},
      {"measurement": "AE leading to withdrawal", "setting": "[3]; single dose 200 µg, N=8", "value": "1 (12.5) Number (%) of subjects"},
      {"measurement": "At least one AE", "setting": "[3]; single dose 200 µg, N=8", "value": "3 (37.5) Number (%) of subjects"},
      {"measurement": "At least one SAE", "setting": "[3]; single dose 200 µg, N=8", "value": "0 Number (%) of subjects"},
      {"measurement": "Severe AE", "setting": "[3]; single dose 200 µg, N=8", "value": "0 Number (%) of subjects"},
      {"measurement": "AE considered related to study medication", "setting": "[3]; single dose 400 µg, N=7", "value": "0 Number (%) of subjects"},
      {"measurement": "AE leading to death", "setting": "[3]; single dose 400 µg, N=7", "value": "0 Number (%) of subjects"},
      {"measurement": "AE leading to withdrawal", "setting": "[3]; single dose 400 µg, N=7", "value": "0 Number (%) of subjects"},
      {"measurement": "At least one AE", "setting": "[3]; single dose 400 µg, N=7", "value": "2 (28.6) Number (%) of subjects"},
      {"measurement": "At least one SAE", "setting": "[3]; single dose 400 µg, N=7", "value": "0 Number (%) of subjects"},
      {"measurement": "Severe AE", "setting": "[3]; single dose 400 µg, N=7", "value": "0 Number (%) of subjects"},
      {"measurement": "AE considered related to study medication", "setting": "[3]; single dose 800 µg, N=7", "value": "0 Number (%) of subjects"},
      {"measurement": "AE leading to death", "setting": "[3]; single dose 800 µg, N=7", "value": "0 Number (%) of subjects"},
      {"measurement": "AE leading to withdrawal", "setting": "[3]; single dose 800 µg, N=7", "value": "0 Number (%) of subjects"},
      {"measurement": "At least one AE", "setting": "[3]; single dose 800 µg, N=7", "value": "3 (42.9) Number (%) of subjects"},
      {"measurement": "At least one SAE", "setting": "[3]; single dose 800 µg, N=7", "value": "0 Number (%) of subjects"},
      {"measurement": "Severe AE", "setting": "[3]; single dose 800 µg, N=7", "value": "0 Number (%) of subjects"},
      {"measurement": "AE considered related to study medication", "setting": "[3]; single dose 1,600 µg, N=7", "value": "0 Number (%) of subjects"},
      {"measurement": "AE leading to death", "setting": "[3]; single dose 1,600 µg, N=7", "value": "0 Number (%) of subjects"},
      {"measurement": "AE leading to withdrawal", "setting": "[3]; single dose 1,600 µg, N=7", "value": "0 Number (%) of subjects"},
      {"measurement": "At least one AE", "setting": "[3]; single dose 1,600 µg, N=7", "value": "2 (28.6) Number (%) of subjects"},
      {"measurement": "At least one SAE", "setting": "[3]; single dose 1,600 µg, N=7", "value": "0 Number (%) of subjects"},
      {"measurement": "Severe AE", "setting": "[3]; single dose 1,600 µg, N=7", "value": "0 Number (%) of subjects"},
      {"measurement": "AE considered related to study medication", "setting": "[3]; single dose 2,000 µg, N=6", "value": "0 Number (%) of subjects"},
      {"measurement": "AE leading to death", "setting": "[3]; single dose 2,000 µg, N=6", "value": "0 Number (%) of subjects"},
      {"measurement": "AE leading to withdrawal", "setting": "[3]; single dose 2,000 µg, N=6", "value": "0 Number (%) of subjects"},
      {"measurement": "At least one AE", "setting": "[3]; single dose 2,000 µg, N=6", "value": "0 Number (%) of subjects"},
      {"measurement": "At least one SAE", "setting": "[3]; single dose 2,000 µg, N=6", "value": "0 Number (%) of subjects"},
      {"measurement": "Severe AE", "setting": "[3]; single dose 2,000 µg, N=6", "value": "0 Number (%) of subjects"},
      {"measurement": "cytokine levels after rhinovirus challenge", "setting": "[4]", "value": "reduced the levels of a range of cytokines in a concentration-dependent manner"},
      {"measurement": "AE considered related to study medication", "setting": "[5]", "value": "0 Number (%) of subjects"},
      {"measurement": "AE leading to death", "setting": "[5]", "value": "0 Number (%) of subjects"},
      {"measurement": "AE leading to withdrawal", "setting": "[5]", "value": "0 Number (%) of subjects"},
      {"measurement": "At least one AE", "setting": "[5]", "value": "3 (37.5) Number (%) of subjects"},
      {"measurement": "At least one SAE", "setting": "[5]", "value": "0 Number (%) of subjects"}
    ]}
  ]
}
